Source: ChEMBL document CHEMBL1128326, “N-acylated alpha-amino acids as novel oral delivery agents for proteins” (1995)

Each molecule was assayed against Serine protease 1 (Homo sapiens) (UniProt P07477) (assay: The compound was tested for inhibitory activity against trypsin, activity is expressed as %inhibition.). Conditions: concentration not given here.
Summary of the method: (§1)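 Trypsin activity was taken from USP pancreatin at 1 mg/mL final, in 50 mM potassium phosphate pH 7.6 at 37 °C. Test compound was preincubated with enzyme for 10 min. The reaction was started with N-benzoyl-L-arginine p-nitroanilide (300 μM final), and p-nitroaniline formation was followed at 400 nm over 12 min. Percent inhibition was calculated at 12 min from reaction rates versus compound-free controls.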

Chain of Serine protease 1 (Homo sapiens) (P07477 whole entry): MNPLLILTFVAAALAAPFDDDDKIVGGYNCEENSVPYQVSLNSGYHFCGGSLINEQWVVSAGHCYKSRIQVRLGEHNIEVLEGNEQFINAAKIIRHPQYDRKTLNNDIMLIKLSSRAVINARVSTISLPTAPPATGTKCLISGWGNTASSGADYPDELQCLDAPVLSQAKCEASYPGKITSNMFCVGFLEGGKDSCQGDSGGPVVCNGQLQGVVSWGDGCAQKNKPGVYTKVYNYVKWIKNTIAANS

| inhibition [%] | SMILES |
| --- | --- |
| 44 | O=C(N[C@H](C(=O)O)c1ccccc1)C1CCCCC1 |

The molecules below were run on Rattus norvegicus (assay: The compound was tested for oral delivery of interferon-alpha in rats.(compound dose=400 mg/kg; inf-alpha dose= 250 ug/kg)). Conditions: not given.

| SMILES | Amount delivered [pg/mL] |
| --- | --- |
| O=C(N[C@H](C(=O)O)c1ccccc1)C1CCCCC1 | 434 |

What follows are molecules tested on Rattus norvegicus (assay: The compound was tested for oral delivery of interferon-alpha in rats.(compound dose=400 mg/kg; inf-alpha dose= 500 ug/kg)). Conditions: not given.

| SMILES | Amount delivered [pg/mL] |
| --- | --- |
| O=C(N[C@H](C(=O)O)c1ccccc1)C1CCCCC1 | 2598 |

The molecules below were run on Rattus norvegicus (assay: The compound was tested for oral delivery of interferon-alpha in rats.(compound dose=800 mg/kg; inf-alpha dose= 1 mg/kg)). Conditions: not given.

| SMILES | Amount delivered [pg/mL] |
| --- | --- |
| O=C(N[C@H](C(=O)O)c1ccccc1)c1ccccc1 | 8427 |
| O=C(CC1CCCCC1)N[C@H](C(=O)O)c1ccccc1 | 6401 |
| O=C(N[C@H](C(=O)O)c1ccccc1)C1CCCC1 | 4707 |
| NC(=O)NCCC[C@H](NC(=O)C1CCCCC1)C(=O)O | 1922 |
| NCCCC[C@H](NC(=O)C1CCCCC1)C(=O)O | 3340 |
| O=C(N[C@H](C(=O)O)c1ccccc1)C1CCCCCC1 | 4066 |
| O=C(N[C@H](C(=O)O)c1ccccc1)c1ccccc1O | 757 |
| O=C(N[C@@H](Cc1ccccc1)C(=O)O)C1CCCCC1 | 611 |
| N=C(N)NCCC[C@H](NC(=O)C1CCCCC1)C(=O)O | 2107 |
| CCC(C)[C@H](NC(=O)C1CCCCC1)C(=O)O (stereo partly drawn) | 340 |
| O=C(CCC1CCCCC1)N[C@H](C(=O)O)c1ccccc1 | 3026 |
| O=C(N[C@@H](Cc1ccc(O)cc1)C(=O)O)C1CCCCC1 | 3422 |

The molecules below were run against Serine protease 1 (Homo sapiens) (UniProt P07477) (assay: The compound was tested for inhibitory activity against trypsin at 10 mg/mL). Conditions: not given.
Summary of the method: as §1

| inhibition [%] | SMILES |
| --- | --- |
| 39 | CC(C)C[C@H](NC(=O)C1CCCCC1)C(=O)O |

Organism: Rattus norvegicus
Experiment: The compound was tested for oral delivery of interferon-alpha in rats.
Conditions: not given

| SMILES | Amount delivered [pg/mL] |
| --- | --- |
| O=C(N[C@H](C(=O)O)c1ccccc1)C1CCCCC1 | 3808 |

The molecules below were run on Rattus norvegicus (assay: The compound was tested for oral delivery of calcitonin, activity is measured as reduction in serum calcium levels at 400 mg/kg and dose of calcitotin is 10 ug/kg). Conditions: not given.
Type: functional
Summary of the method: (§2)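 Male Sprague-Dawley rats (125–150 g; groups of 6–7) were anesthetized with ketamine 44 mg/kg plus thiazine 0.5 mg/kg. They were given an aqueous pH 7.2 solution of compound with salmon calcitonin (400 mg/kg and 10 μg/kg) by oral gavage at 2 mL/kg. Control groups received calcitonin alone or compound alone. Tail-artery blood was sampled serially, and serum calcium was measured with a kit; results are % decrease, mean ± SE.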

| SMILES | Ca2+ reduction |
| --- | --- |
| CC(C)C[C@@H](NC(=O)C1CCCCC1)C(=O)O | -18.32 |
| CC(C)C[C@H](NC(=O)c1ccc([N+](=O)[O-])cc1)C(=O)O | -11.8 |
| CC(C)C[C@H](NC(=O)C1CCCCC1)C(=O)O.N=C(N)NCCC[C@H](NC(=O)C1CCCCC1)C(=O)O.O=C(N[C@@H](Cc1ccc(O)cc1)C(=O)O)C1CCCCC1 | -33.9 |
| CC(C)C[C@H](NC(=O)C1CCC(C)CC1)C(=O)O (stereo partly drawn) | -15.52 |
| CC(C)C[C@H](NC(=O)C1CCCCC1)C(=O)O | -21.82 |
| CC(C)C[C@H](NC(=O)c1ccccc1[N+](=O)[O-])C(=O)O | -6.61 |
| CC(C)C[C@H](NC(=O)C1CCCC(C)C1)C(=O)O (stereo partly drawn) | -13.69 |
| CC(C)C[C@H](NC(=O)c1cccc([N+](=O)[O-])c1)C(=O)O | -14.5 |
| CC(C)C[C@H](NC(=O)CCC1CCCCC1)C(=O)O | -14.97 |
| CC(C)C[C@H](NC(=O)C1CCCCCC1)C(=O)O | -19.76 |
| CC(C)C[C@H](NC(=O)C1CCCCC1C)C(=O)O (stereo partly drawn) | -18.27 |
| CC(C)C[C@H](NC(=O)c1ccccc1)C(=O)O | -12.9 |

Organism: Rattus norvegicus
Experiment: The compound was tested for oral delivery of calcitonin, activity is measured as reduction in serum calcium levels.
Type: functional
Design: unit not given beside the values
Conditions: not given
Summary of the method: as §2

| SMILES | Ca2+ reduction |
| --- | --- |
| CC(C)C[C@H](NC(=O)C1CCCCC1C(=O)O)C(=O)O (stereo partly drawn) | -10.47 |
| CC(C)C[C@H](NC(=O)C1CCCC1)C(=O)O | -6.28 |
| COc1cccc(C(=O)N[C@@H](CC(C)C)C(=O)O)c1 | -7.9 |
| CC(C)C[C@H](NC(=O)C1CC1)C(=O)O | -3.87 |
